Screening results deposited in PubChem BioAssay by Broad Institute.
dFosB activator – activators of delta FosB homodimer, primary screen, biochemical, fluorescence polarization, TAMRA-CDK5 oligo, single point; activation, % at 25 µM; 340,000 compounds, 0.99% hits; AID 493131, 2011; purified delta FosB; percent of positive-control signal above neutral wells;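 active = mean activation above about 17%, with every replicate also reaching it, limit read from the data, passing the limit was not always enough; inconclusive = only one of the two conditions met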
Target sequence (P13346 whole entry, looked up): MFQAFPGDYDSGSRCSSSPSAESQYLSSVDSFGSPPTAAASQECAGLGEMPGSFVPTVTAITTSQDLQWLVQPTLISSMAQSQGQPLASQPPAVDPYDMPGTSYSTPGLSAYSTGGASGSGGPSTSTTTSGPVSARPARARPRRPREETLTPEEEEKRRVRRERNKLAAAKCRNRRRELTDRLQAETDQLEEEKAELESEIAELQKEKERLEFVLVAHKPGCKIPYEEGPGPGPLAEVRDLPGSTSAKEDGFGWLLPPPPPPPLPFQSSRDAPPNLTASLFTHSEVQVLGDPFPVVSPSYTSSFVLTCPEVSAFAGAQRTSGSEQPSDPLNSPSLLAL
Ecoli rRNA inh – reduced GFP signal of wild-type E. coli, primary screen, bacterial rRNA inhibitor project, GFP/RFP fluorescence, OD600, single point; E. coli WT GFP vs humanized-ribosome RFP mutants, 24 h; active compounds read low; DMSO median 0, no signal -100; GFP signal change (wild-type ribosome), % (no concentration beside the values); 350,000 compounds, 1.6% hits; AID 720706, 2013;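 active = significant combined selectivity score with lowered wild-type GFP, culture density cut under 30%, mutant RFP and density less affected; inactive = any of these conditions unmet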
XiGFP reactiv – activators of inactive X chromosome reactivation, primary screen, imaging, XiGFP fibroblasts, GFP high-content imaging, set 2; XiGFP mouse fibroblasts, % GFP-positive cells imaging, 3 d; cells co-treated with 5-aza-dC sensitizer; scaled so ellipticine positive control = 100%; activation, % at 7.58 µM; 360,000 compounds, 0.055% hits; AID 743238, 2013;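 active = mean normalized replicate activation at least 10% and every replicate at or above 10%; inconclusive = only one of the two criteria met; inactive = mean below 10% and not all replicates reach 10%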;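 note: 0% = median of on-plate neutral control wells and 100% = ellipticine 6 µM median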
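Material: XiGFP fibroblasts, SV40-immortalized. Buffer or medium: DMEM plus 5-aza-dC sensitizer. Compound: single concentration per compound, delivered by pin transfer. Times: 3 days compound exposure. Controls: ellipticine 6 µM.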
PvdQ acylase – P. aeruginosa PvdQ acylase inhibitors, primary screen, biochemical, fluorescence, plate reader and imaging, single point; purified PvdQ acylase; AID 488965, 2010; inhibition, % at 10 µM; 340,000 compounds, 0.063% hits; PvdQ acylase [Pseudomonas aeruginosa LESB58]; in the data active = inhibition above about 30%, passing the limit was not always enough; inconclusive = no clear call, values can overlap the other calls;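 note: 0% = vehicle neutral wells and 100% = reference inhibitor wells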
SR-BI DiI inh – inhibitors of SR-BI mediated HDL lipid uptake, primary screen, ldlA[mSR-BI] cells, fluorescence, single point. inhibition, % at 12.5 µM. Scavenger receptor class B member 1 (Mus musculus), Q61009. ldlA[mSR-BI] CHO cells, DiI-HDL uptake fluorescence, 3 h. 320,000 compounds, 0.96% hits. AID 488896, 2010;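 active = mean replicate inhibition of at least 70% and a set share of replicates each scoring 70 or more; inconclusive = meets just one of the two criteria; inactive = fails both criteria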;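 note: 0% = median of neutral control wells and 100% = median of positive control wells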
SR-BI uptake up – activators of SR-BI mediated DiI-HDL uptake, primary screen, ldlA[mSR-BI] CHO cells, DiI fluorescence; 3 h; 100 = double the neutral-control signal; activation, % at 12.5 µM; 320,000 compounds, 0.096% hits; AID 504775, 2011;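 active = mean replicate activation of at least 60% and every replicate at or above 60%; inconclusive = mean or all-replicate condition met, but not both; inactive = mean below 60% and not all replicates reaching 60%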;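 note: 0% = median plate neutral-control signal and 100% = twice that signal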
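Assay system: LDL receptor-deficient CHO ldlA cells overexpressing murine SR-BI / Medium: BSA-supplemented, HEPES-buffered Ham's F12, pH 7.4 / Probe or stimulus: DiI-labelled HDL at 10 µg/mL final / Timing: compound with DiI-HDL co-incubation, 3 h at 37 °C / Technique: bottom-read cell fluorescence after medium removal, ex 550/em 595 nm / Measure: HDL uptake via cellular fluorescence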
The depositor's hits bear a star; ? = inconclusive; nt = no result shown. Most compounds without a hit are left out; they make up all but 2.6% or so of the library.

SMILES | dFosB activator | Ecoli rRNA inh | XiGFP reactiv | PvdQ acylase | SR-BI DiI inh | SR-BI uptake up
COc1cccc(OCc2nnc(SCC(=O)OC3CCCCC3)n2C)c1 | -3 | nt | nt | -16 | 26 | -26
CC(=O)c1ccc(OCC(=O)c2cc(C)n(-c3ccc4c(c3)OCO4)c2C)cc1 | 9 | -11 | 0 | -9 | -2 | 2
O=C(C[C@@H]1C=C[C@H](NC(=O)Nc2cc(F)ccc2F)[C@@H](CO)O1)NCc1ccncn1 | nt | 3 | 1 | nt | nt | nt
COc1ccc(Cl)cc1NC(=S)NNC(=O)c1cccs1 | -4 | -32* | 0 | 8 | -2 | 2
CCn1c(-c2c[nH]c3ccccc23)n[nH]c1=S | -6 | -20* | nt | -10 | 8 | -8
O=c1oc(-c2ccccc2NS(=O)(=O)c2ccc(F)cc2)nc2ccccc12 | -10 | -32* | 0 | -11 | -7 | 7
CCC(CC)C(=O)NCCc1cc2ccc(C)cc2[nH]c1=O | -3 | -14* | 0 | 8 | -30 | 30
C[C@H](CO)N1C[C@H](C)[C@H](CN(C)Cc2cccnc2)OCc2cn(nn2)CCCC1=O | nt | 0 | 1 | nt | nt | nt
O=C1C(=O)c2ccccc2C(O)=C1c1cccc([N+](=O)[O-])c1 | -4 | -24* | 0 | -17 | 6 | -6
CCOC(=O)C1=C(C)NC(=O)C(C#N)C1c1ccco1 (configuration not stated) | -1 | 11 | nt | 15 | -61 | 61*
O=C(COC(=O)CNC(=O)c1sc2ccccc2c1Cl)Nc1cc(Cl)cc(Cl)c1 | 167* | 10 | 0 | -3 | 8 | -8
Cc1nnc2c3ccccc3ccn12 | 4 | 10 | 0 | -6 | -12 | 12
Cc1ccc(S(=O)(=O)N(CC(=O)N2CCCCCC2)c2ccccc2)cc1 | -2 | nt | nt | -2 | -16 | 16
O=C(O)c1[nH]c2ccc(Cl)cc2c1CCN1C(=O)c2ccccc2C1=O | 0 | -37 | 0 | -1 | nt | nt
COc1cc2c3nnc(-c4ccc(F)cc4)c-3cn(Cc3ccc(C)cc3)c2cc1OC | ? | 10 | 98* | -11 | -7 | 7
C[C@@H]1CCCCO[C@@H](CN(C)C(=O)C2CCCCC2)[C@H](C)CN([C@@H](C)CO)C(=O)c2cc(NC(=O)CCCCCC(=O)Nc3ccccc3N)ccc2O1 | nt | -1 | -1 | nt | nt | nt
CSc1nsc(SCc2ccc(Cl)cc2)n1 | -2 | -43* | nt | 21 | -8 | 8
O=C1c2ccccc2C(=Nc2ccccc2)C1c1cccc(Br)c1 (configuration not stated) | -12 | nt | nt | -4 | 81* | -81
O=C(COC(=O)c1ccccc1Cl)NCCC1=CCCCC1 | -6 | -21* | 0 | -1 | -3 | 3
C=CCn1c(SCC(=O)O)nc2sc(CC)cc2c1=O | 2 | 3 | 0 | -13 | -4 | 4
CCOc1cccc(/C=C/c2ccc3cccc(O)c3n2)c1OC | -3 | -37* | 2 | 22 | 24 | -24
CC(=O)Oc1ccc2c(=O)c(Oc3ccccc3)c(C)oc2c1OC(C)=O | -13 | -17* | 0 | -12 | -12 | 12
CC(C)Oc1ccccc1/C=N/NC(=O)c1ccccc1Cl | 2 | 8 | 0 | 7 | 77* | -77
CCOC(=O)c1c(NC(=S)Nc2ccccc2)sc2c1CC(C)(C)SC2 | -8 | -1 | 1 | -5 | 95* | -95
